Laboratory results as given in article PMC5420486 (Clinical cancer research : an official journal of the …, 2016).
“Also recorded” adds a separate entry of the source.

How the values were obtained:
[1] = tested on: Asian patients with advanced HCC; assay: Phase I dose-escalation, standard 3+3 design; assay type: in vivo
advanced HCC patients = assay: Pharmacogenomic and exploratory biomarker subgroup analyses of TTP; assay type: in vivo, human; conditions: 30 mg QD
In short: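 Advanced HCC patients took oral test compound once daily. For genotyping, venous blood DNA was typed at 20 SNPs in 14 candidate genes by Sanger sequencing or TaqMan assays. Circulating markers, including IL6, were measured by Searchlight at baseline (day 1). TTP ran from drug start to documented progression or death. Genotype was tested by time-to-event models with score (log-rank) test, unadjusted. Biomarkers were tested by proportional hazards regression, univariate and covariate-adjusted.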

[2] = tested on: advanced hepatocellular carcinoma (HCC) patients; assay: Anti-tumor activity and survival; assay type: in vivo, human
[3] = tested on: patients with advanced HCC; assay: Safety assessment: adverse events graded by CTCAE v3.0; assay type: in vivo, human; conditions: for Diarrhoea: treatment-related AE
[4] = tested on: patients with other solid tumors; conditions: other tumor types, predominantly non-Asian populations; cited from earlier work
[5] = Plasma pharmacokinetics, noncompartmental analysis; assay type: in vivo, human; conditions: for Tmax: human, plasma, oral
In short: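 Patients were dosed orally once daily. Blood was drawn within 60 minutes predose and at 1, 2, 3, 4, 6, 8 and 24 h post dose on days 1 and 15, in both escalation and expansion cohorts. Cmax, Tmax, AUC0-24, AUC0-∞, T1/2, C24 and CL/F were derived from plasma test compound concentrations by noncompartmental analysis.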

[6] = tested on: Asia-Pacific patients with HCC; conditions: cited from earlier work
[7] = 30 mg QD, RECIST population (n=38)
[8] = 30 mg QD, mRECIST population (n=35)

With `COc1cc2c(Oc3ccc(NC(=O)C4(C(=O)Nc5ccc(F)cc5)CC4)cc3F)ccnc2cc1OCCCN1CCOCC1` [foretinib] the “maximum tolerated dose (MTD)” value ([1]; Asian patients with advanced HCC, oral, first-line) was 30 mg QD, the “dose-limiting toxicities (DLTs)” value ([1]; in vivo) was “no DLTs” and the “median TTP” value (advanced HCC patients; one or no copy of NR1I3/CAR CAT haplotype) was “≈ 6 months”. For the same compound, the “median TTP” value (advanced HCC patients; two copies of NR1I3/CAR CAT haplotype) was “≈ 2 months”, the “median time to progression (TTP)” value ([2]; 30 mg QD) was 4.2 months and the Disease stabilization rate [2, 7] was 24 (63·2) n (%). For the same compound, the Objective response rate [2, 7] was 3 (7·9) n (%), the “Patients achieving best overall response: Complete response” value [2, 7] was 0 n (%) and the “Patients achieving best overall response: Disease progression” value [2, 7] was 14 (36.8) n (%). For the same compound, the “Patients achieving best overall response: Partial response” value [2, 7] was 3 (7.9) n (%), the “Patients achieving best overall response: Stable disease” value [2, 7] was 21 (55.3) n (%) and the “median overall survival (OS)” value ([2]; 30 mg QD, all enrolled patients treated at the MTD (N=39), Kaplan-Meier) was 15.7 months. For the same compound, the Disease stabilization rate ([2]; 30 mg QD, mRECIST) was 82.9%, the “median duration of response” value ([2]; 30 mg QD, mRECIST) was 7.6 months and the Disease stabilization rate [2, 8] was 29 (82·9) n (%). For the same compound, the Objective response rate [2, 8] was 8 (22·9) n (%), the “Patients achieving best overall response: Complete response” value [2, 8] was 0 n (%) and the “Patients achieving best overall response: Disease progression” value [2, 8] was 6 (17·1) n (%). The “Patients achieving best overall response: Partial response” value [2, 8] was 8 (22·9) n (%), the “Patients achieving best overall response: Stable disease” value [2, 8] was 21 (60·0) n (%) and the “objective response rate (ORR)” value ([2]; 30 mg QD, mRECIST, 35 evaluable patients) was 22.9%. The “Patients achieving ≥50% reduction from baseline AFP” value ([2]; 30 mg QD, patients with baseline AFP ≥200 ng/mL (n=15), mRECIST population) was 7 (46·7) n (%), the “patients with a 50% decrease from baseline AFP at at least one time point” value ([2]; 30 mg, baseline AFP ≥ 200 ng/mL) was 46.7% and the “patients achieving a PR” value ([2]; 30 mg, mRECIST) was “eight”. For the same compound, the fatal events ([3]; 30 mg) was “three”, the “relation of fatal events to study treatment” value ([3]; 30 mg) was “none of these events were considered related to study treatment” and the “dose reductions due to an AE” value ([3]; 30 mg QD) was “no patients; also recorded: no dose reductions”. The Abdominal pain ([3]; 30 mg QD, N=39, all patients) was 5 (12·8) n (%), the Cough ([3]; 30 mg QD, N=39, all patients) was 6 (15·4) n (%) and the Hypoalbuminaemia ([3]; 30 mg QD, N=39, all patients) was 7 (17·9) n (%). The Insomnia ([3]; 30 mg QD, N=39, all patients) was 6 (15·4) n (%), the Diarrhoea ([3]; 30 mg QD, N=39, all patients) was 6 (15·4) n (%) and the Abdominal pain ([3]; 30 mg QD, N=39, grade 3) was 3 (7·7) n (%). The Cough ([3]; 30 mg QD, N=39, grade 3) was 0 n (%), the Hypoalbuminaemia ([3]; 30 mg QD, N=39, grade 3) was 5 (12.8) n (%) and the Insomnia ([3]; 30 mg QD, N=39, grade 3) was 1 (2.6) n (%). For the same compound, the Diarrhoea ([3]; 30 mg QD, N=39, grade 3) was 0 n (%), the Abdominal pain ([3]; 30 mg QD, N=39, grade 4) was 0 n (%) and the Cough ([3]; 30 mg QD, N=39, grade 4) was 0 n (%). The Hypoalbuminaemia ([3]; 30 mg QD, N=39, grade 4) was 0 n (%), the Insomnia ([3]; 30 mg QD, N=39, grade 4) was 0 n (%) and the Oedema peripheral ([3]; 30 mg QD, N=39, grade 4) was 1 (2.6) n (%). For the same compound, the Diarrhoea ([3]; 30 mg QD, N=39, grade 4) was 0 n (%), the “previously reported MTD” value [4] was 60 mg QD and the dose-proportionality assessment ([5]; 30 to 45 mg, day 15) was “dose proportionality was not achieved”. For the same compound, the “oral clearance (CL/F), 45-mg dose compared with 30-mg dose” value ([5]; day 15, N=6, interpret with caution) was 50 % higher, the Tmax [5] was 3 to 3.5 h and the Tmax ([5]; 30 mg) was 3 h.
In the case of `CNC(=O)c1cc(Oc2ccc(NC(=O)Nc3ccc(Cl)c(C(F)(F)F)c3)cc2)ccn1` [sorafenib], the “patients requiring dose reduction” value ([6]; Asia-Pacific patients with HCC) is listed as 30.9% and the “median OS” value ([6]; pivotal Asia-Pacific sorafenib study) is listed as 6.5 months.
